Source: ChEMBL document CHEMBL1127070, “Synthesis and binding properties of MK-801 isothiocyanates; (+)-3-isothiocyanato-5-methyl-10,11-dihydro-5H-dibenzo[a,d]cyclohepten- 5,10-imine hydrochloride: a new, potent and selective electrophilic affinity ligand for the NMDA receptor-coupled phencyclidine binding site” (J Med Chem, 1993)
pKi: −log10 of the molar value.

Experiments:
[1] = target: T1, Glutamate NMDA receptor (Rattus norvegicus) (UniProt P35439+Q00959+Q00960+Q00961+Q62645+Q8VHN2+Q9R1M7); assay: Tested for the % inactivation of [3H]dizocilpine binding to NMDA receptor at 10 uM); assay type: protein-complex assay
Outline: (§1)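 Thawed rat brain homogenates pretreated with isothiocyanate for 30 min at 5 °C. Washed three times with buffer containing 100 μM glutamate, 30 μM glycine and 300 μM MgCl2, which removes reversible ligand. Binding of 2 nM (+)-[3H]-3 then measured as in the reversible assay. % inactivation is versus similarly washed untreated controls. Triplicates, mean ± SEM of ≥2 experiments.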

[2] = target: Glutamate NMDA receptor; assay: Tested for the inhibition of [3H]dizocilpine binding to N-methyl-D-aspartate (NMDA) receptor-coupled phencyclidine binding site; assay type: protein-complex assay
Outline: (§2)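 Rat brain membranes (Sprague–Dawley, whole brain minus cerebellum) in 5 mM Tris-HCl pH 7.4, washed by repeated 20000g spins. Incubation with 2 nM (+)-[3H]-3, 10 μM glutamate and 10 μM glycine for 90 min at 5 °C. Nonspecific binding defined with 10 μM (+)-3. Filtration, then scintillation counting.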

[3] = target: Sodium-dependent dopamine transporter (Rattus norvegicus) (UniProt P23977); assay: Tested for in vitro inhibition of the displacement of [3H]mazindol from dopamine transporter
[4] = target: Sigma non-opioid intracellular receptor 1 (Rattus norvegicus, UniProt Q9R0C9); assay: Tested for in vitro inhibition of the displacement of (+)-[3H]pentazocine from sigma opioid receptor
Outline: (§3)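 Reversible and wash-resistant displacement assays used published protocols, with extra washes added to remove unreacted compound. Final radioligand levels were [3H]flunitrazepam 1 nM, (+)-[3H]pentazocine 3 nM, [3H]FOXY 2 nM, [3H]QNB 0.5 nM and [3H]mazindol 5 nM. Test compound went up to 100 μM. Runs were in triplicate, with at least two experiments. Ki came from Cheng-Prusoff.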

[5] = target: Glutamate NMDA receptor; assay: Tested for in vitro inhibition of the displacement of [3H]1-[1-(2-thieny])cyclohexyl] peridine from NMDA receptor; assay type: protein-complex assay
[6] = target: Mu-type opioid receptor (Rattus norvegicus, UniProt P33535); assay: Tested for in vitro inhibition of the displacement of [3H]FOXY from mu opioid receptor; outline: as §3
[7] = target: Muscarinic acetylcholine receptor; assay: Tested for in vitro inhibition of the displacement of [3H]quinuclidinyl benzilate muscarinic receptor; assay type: protein assay
[8] = target: GABA-A receptor; anion channel; assay: In vitro inhibition of [3H]flunitrazepam displacement from GABA-A receptor; assay type: protein-complex assay, Rattus norvegicus; outline: as §3
[9] = target: Glutamate NMDA receptor; assay: Tested for in vitro inhibition of the displacement of (+)-[3H]dizocilpine from NMDA receptor; assay type: protein-complex assay; outline: as §2
[10] = target: T1, Glutamate NMDA receptor (Rattus norvegicus); assay: Tested for % inactivation of the displacement of (+)-[3H]dizocilpine from NMDA receptor by 100 nM; assay type: protein-complex assay; outline: as §1
[11] = target: T1, Glutamate NMDA receptor (Rattus norvegicus); assay: Tested for % inactivation of the displacement of [3H]1-[1-(2-thieny])cyclohexyl] peridine from NMDA receptor by 100 nM; assay type: protein-complex assay
[12] = target: Muscarinic acetylcholine receptor; assay: Tested for in vitro inhibition of the displacement of [3H]QNB from CNS receptor; assay type: protein assay; outline: as §3

Sodium-dependent dopamine transporter (Rattus norvegicus), sequence (P23977 whole entry, looked up): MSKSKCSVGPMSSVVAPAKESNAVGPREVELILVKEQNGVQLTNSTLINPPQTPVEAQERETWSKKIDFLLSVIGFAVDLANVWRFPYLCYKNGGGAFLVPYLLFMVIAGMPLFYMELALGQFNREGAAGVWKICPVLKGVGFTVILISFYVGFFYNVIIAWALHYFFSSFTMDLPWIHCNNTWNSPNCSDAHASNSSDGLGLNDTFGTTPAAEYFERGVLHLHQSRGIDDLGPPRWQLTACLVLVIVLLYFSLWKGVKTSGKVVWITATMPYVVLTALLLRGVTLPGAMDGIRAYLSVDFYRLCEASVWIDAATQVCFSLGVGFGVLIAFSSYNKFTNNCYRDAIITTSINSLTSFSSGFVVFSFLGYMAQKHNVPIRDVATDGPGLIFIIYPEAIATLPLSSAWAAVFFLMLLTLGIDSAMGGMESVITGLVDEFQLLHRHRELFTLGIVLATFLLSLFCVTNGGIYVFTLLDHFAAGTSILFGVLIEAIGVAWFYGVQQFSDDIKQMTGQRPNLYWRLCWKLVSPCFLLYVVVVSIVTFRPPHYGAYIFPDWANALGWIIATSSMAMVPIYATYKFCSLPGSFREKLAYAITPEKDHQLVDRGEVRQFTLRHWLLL
Mu-type opioid receptor, sequence (P33535 whole entry): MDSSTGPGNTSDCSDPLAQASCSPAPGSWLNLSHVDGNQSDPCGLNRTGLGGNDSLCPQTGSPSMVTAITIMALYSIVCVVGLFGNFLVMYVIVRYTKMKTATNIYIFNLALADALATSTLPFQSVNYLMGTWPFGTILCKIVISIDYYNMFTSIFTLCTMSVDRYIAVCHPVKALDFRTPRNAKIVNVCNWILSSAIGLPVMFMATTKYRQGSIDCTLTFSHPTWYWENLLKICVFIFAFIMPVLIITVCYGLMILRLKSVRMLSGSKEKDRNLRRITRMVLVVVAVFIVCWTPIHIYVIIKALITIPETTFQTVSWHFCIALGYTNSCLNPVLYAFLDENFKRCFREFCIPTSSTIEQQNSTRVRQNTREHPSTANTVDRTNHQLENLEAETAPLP
Sigma non-opioid intracellular receptor 1, sequence (Q9R0C9 whole entry): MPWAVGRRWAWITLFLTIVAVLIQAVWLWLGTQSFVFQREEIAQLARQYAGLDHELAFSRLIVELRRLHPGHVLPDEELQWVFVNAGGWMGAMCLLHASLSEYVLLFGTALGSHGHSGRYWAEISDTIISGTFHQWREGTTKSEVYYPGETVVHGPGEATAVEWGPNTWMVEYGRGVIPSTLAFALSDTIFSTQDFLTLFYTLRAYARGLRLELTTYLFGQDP

Work on CC[C@]1(c2cccc(N=C=S)c2)OC[C@H]([C@@H]2CCCCN2)O1 yielded an Activity [1] of 55% and a pKi [2] of 7.03.

Work on C[C@]12N[C@H](Cc3cc(N=C=S)ccc31)c1ccccc12 yielded a pKi [2] of 6.07.

Work on S=C=Nc1cccc(C2(N3CCCCC3)CCCCC2)c1 yielded a pKi [2] of 6.27.

In the case of C[C@]12N[C@H](Cc3ccc(N=C=S)cc31)c1ccccc12 (stereo in doubt; (+)-8a) [listing 1 of 2 here], the pKi [3] was 5.16, the pKi [4] was 5.32 and the pKi [5] was 6.88. For the same compound, the pKi [6] was < 4.00, the Ki [7] was > 100000 nM and the pKi [2] was 7.43. For the same compound, the pKi [8] was < 4.00 and the pKi [9] was 7.43.

C[C@]12N[C@H](Cc3ccc(N=C=S)cc31)c1ccccc12 (stereo in doubt; (+)-8a) [listing 2 of 2 here] gave an Activity [10] of 53%, an Activity [1] of 56% and an Activity [11] of 50%.

Compound C[C@]12N[C@H](Cc3ccc(N=C=S)cc31)c1ccccc12 (stereo in doubt; (-)-8a) has a pKi [2] of 6.08.

For C[C@]12N[C@H](Cc3ccccc31)c1ccccc12 [DIZOCILPINE], the pKi [3] was 4.39, the pKi [6] was < 4.00 and the Ki [12] was > 100000 nM. The pKi [8] was < 4.00.
